For data set [1], the system named is P388. Put plainly: Cytotoxicity against mouse P388 cells. Type of data set: functional, cell-based.
Data set [2] relates to A549. Put plainly: Cytotoxicity against human A549 cells. The class given is functional, cell-based.
Data set [3] in a line: Cytotoxicity against human MEL28 cells. The class given is functional, cell-based. Particulars: SK-MEL-28.
Data set [4] deals with HT-29. Put plainly: Cytotoxicity against human HT29 cells. Type of data set: functional, cell-based.
The subject of data set [5] is Artemia. The data set is described as follows: Toxicity against brine shrimp assessed as immobilization at 17 ug/ml. Type of data set: organism-based. Particulars: in vivo. An outline of the steps:
(§1)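 Brine shrimp immobilization was scored in a 96-well plate format and reported as percent immobilization with 90% confidence intervals. Where both monovalent and divalent cation salts of a sulfate were isolated, the divalent cation salt was the one tested.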

Data set [6] deals with Artemia. The data set is described as follows: Toxicity against brine shrimp assessed as immobilization at 50 ug/ml. Type of data set: organism-based. Particulars: in vivo. An outline of the steps:
as §1

A word on the IC50: it is the concentration needed to halve the response being measured. A low value points to higher potency. In the case of `CC(C)=CC(=O)C[C@@H](C)[C@H]1CC[C@@]2(C)[C@@H]3CC[C@H]4C(C)(C)[C@@H](OS(=O)(=O)O)CC[C@@]45C[C@@]35CC[C@]12C`, the IC50 in data set [1], in data set [2], in data set [3] and in data set [4] was greater than 10 µg/mL each time.
For `CC(C)=C[C@H](O)C[C@@H](C)[C@H]1CC[C@@]2(C)[C@@H]3CC[C@H]4[C@](C)(CO)[C@@H](OS(=O)(=O)O)CC[C@@]45C[C@@]35CC[C@]12C`, in data set [5], the Activity was found to be 47.1%. For the same molecule, the IC50 in data set [1], in data set [2], in data set [3] and in data set [4] was greater than 10 µg/mL throughout.
Turning to `COC(=O)[C@@H]1[C@@H](OS(=O)(=O)O)CC[C@]23C[C@]24CC[C@]2(C)[C@@H]([C@H](C)C[C@@H](O)C=C(C)C)CC[C@@]2(C)[C@@H]4CC[C@@H]13`, the Activity in data set [6] is given as 39.1%. The IC50 in data set [1], in data set [2], in data set [3] and in data set [4] was greater than 1 µg/mL throughout.
As to `COC(=O)[C@]1(C)[C@@H](OS(=O)(=O)O)CC[C@]23C[C@]24CC[C@]2(C)[C@@H]([C@H](C)CC(=O)C=C(C)C)CC[C@@]2(C)[C@@H]4CC[C@@H]13`, the IC50 in data set [1], in data set [2], in data set [3] and in data set [4] was greater than 10 µg/mL in each case.
Regarding `COC(=O)[C@@H]1[C@@H](OS(=O)(=O)O)CC[C@]2(C)C3=C(CC[C@@H]12)[C@]1(C)CC[C@H]([C@H](C)CC(=O)C=C(C)C)[C@@]1(C)CC3`, the Activity in data set [6] was 35.5%. Also, the IC50 in data set [1], in data set [2], in data set [3] and in data set [4] was greater than 1 µg/mL in each case.
Take `COC(=O)[C@]1(C)[C@@H](OS(=O)(=O)[O-])CC[C@]23C[C@]24CC[C@]2(C)[C@@H]([C@H](C)CC(=O)C=C(C)C)CC[C@@]2(C)[C@@H]4CC[C@@H]13.COC(=O)[C@]1(C)[C@@H](OS(=O)(=O)[O-])CC[C@]23C[C@]24CC[C@]2(C)[C@@H]([C@H](C)CC(=O)C=C(C)C)CC[C@@]2(C)[C@@H]4CC[C@@H]13.[Ca+2]`: the IC50 in data set [1], in data set [2], in data set [3] and in data set [4] was greater than 10 µg/mL each time.
Consider `CC(C)=C[C@H](O)C[C@@H](C)[C@H]1CC[C@@]2(C)[C@@H]3CC[C@H]4C(C)(C)[C@@H](OS(=O)(=O)O)CC[C@@]45C[C@@]35CC[C@]12C`, for which the IC50 in data set [1], in data set [2], in data set [3] and in data set [4] was greater than 2 µg/mL throughout.
Regarding `COC(=O)[C@]1(C)[C@@H](OS(=O)(=O)[O-])CC[C@]23C[C@]24CC[C@]2(C)[C@@H]([C@H](C)CC(=O)C=C(C)C)CC[C@@]2(C)[C@@H]4CC[C@@H]13.[Na+]`, the IC50 in data set [1], in data set [2], in data set [3] and in data set [4] was greater than 10 µg/mL each time.
As for `COC(=O)[C@@H]1[C@@H](OS(=O)(=O)O)CC[C@]23C[C@]24CC[C@]2(C)[C@@H]([C@H](C)CC(=O)C=C(C)C)CC[C@@]2(C)[C@@H]4CC[C@@H]13`, the IC50 in data set [1], in data set [2], in data set [3] and in data set [4] was greater than 1 µg/mL in each case.
On to `COC(=O)[C@]1(C)[C@@H](OS(=O)(=O)O)CC[C@]23C[C@]24CC[C@]2(C)[C@@H]([C@H](C)C[C@@H](O)C=C(C)C)CC[C@@]2(C)[C@@H]4CC[C@@H]13`, for which the Activity in data set [5] is reported as 55.7%. The IC50 in data set [1], in data set [2], in data set [3] and in data set [4] was greater than 10 µg/mL in each case.
Consider `CC(C)=CC(=O)C[C@@H](C)[C@H]1CC[C@@]2(C)[C@@H]3CC[C@H]4[C@](C)(CO)[C@@H](OS(=O)(=O)O)CC[C@@]45C[C@@]35CC[C@]12C`, for which the IC50 in data set [1], in data set [2], in data set [3] and in data set [4] was greater than 2 µg/mL in each case.
For the molecule `COC(=O)[C@@H]1[C@@H](OS(=O)(=O)O)CC[C@]2(C)C3=C(CC[C@@H]12)[C@]1(C)CC[C@H]([C@H](C)C[C@@H](O)C=C(C)C)[C@@]1(C)CC3`, the IC50 in data set [1], in data set [2], in data set [3] and in data set [4] was greater than 2 µg/mL each time.
With `COC(=O)[C@]1(C)[C@@H](OS(=O)(=O)[O-])CC[C@]23C[C@]24CC[C@]2(C)[C@@H]([C@H](C)CC(=O)C=C(C)C)CC[C@@]2(C)[C@@H]4CC[C@@H]13.COC(=O)[C@]1(C)[C@@H](OS(=O)(=O)[O-])CC[C@]23C[C@]24CC[C@]2(C)[C@@H]([C@H](C)CC(=O)C=C(C)C)CC[C@@]2(C)[C@@H]4CC[C@@H]13.[Mg+2]`, the IC50 in data set [1], in data set [2], in data set [3] and in data set [4] was greater than 10 µg/mL throughout.

(Values after ChEMBL document CHEMBL1155675, “New triterpenoid sulfates from the red alga Tricleocarpa fragilis” (J Nat Prod, 2000).)
